Measured values from ChEMBL document CHEMBL4602720, “Degradation versus Inhibition: Development of Proteolysis-Targeting Chimeras for Overcoming Statin-Induced Compensatory Upregulation of 3-Hydroxy-3-methylglutaryl Coenzyme A Reductase” (J Med Chem, 2020).
Active and inactive are the calls of the source. The rule behind the calls is not given here.

What was measured:
[1] = target: T1, Protein cereblon/3-hydroxy-3-methylglutaryl-coenzyme A reductase (Cricetulus griseus, UniProt P00347+G3H338); test: Protac activity at CRBN/HMGCR in Insig-1/Insig-2 deficient Chinese hamster SRD15 cells assessed as induction of HMGCR degradation after 16 hrs by immunoblotting analysis
T1 sequence (P00347 whole entry): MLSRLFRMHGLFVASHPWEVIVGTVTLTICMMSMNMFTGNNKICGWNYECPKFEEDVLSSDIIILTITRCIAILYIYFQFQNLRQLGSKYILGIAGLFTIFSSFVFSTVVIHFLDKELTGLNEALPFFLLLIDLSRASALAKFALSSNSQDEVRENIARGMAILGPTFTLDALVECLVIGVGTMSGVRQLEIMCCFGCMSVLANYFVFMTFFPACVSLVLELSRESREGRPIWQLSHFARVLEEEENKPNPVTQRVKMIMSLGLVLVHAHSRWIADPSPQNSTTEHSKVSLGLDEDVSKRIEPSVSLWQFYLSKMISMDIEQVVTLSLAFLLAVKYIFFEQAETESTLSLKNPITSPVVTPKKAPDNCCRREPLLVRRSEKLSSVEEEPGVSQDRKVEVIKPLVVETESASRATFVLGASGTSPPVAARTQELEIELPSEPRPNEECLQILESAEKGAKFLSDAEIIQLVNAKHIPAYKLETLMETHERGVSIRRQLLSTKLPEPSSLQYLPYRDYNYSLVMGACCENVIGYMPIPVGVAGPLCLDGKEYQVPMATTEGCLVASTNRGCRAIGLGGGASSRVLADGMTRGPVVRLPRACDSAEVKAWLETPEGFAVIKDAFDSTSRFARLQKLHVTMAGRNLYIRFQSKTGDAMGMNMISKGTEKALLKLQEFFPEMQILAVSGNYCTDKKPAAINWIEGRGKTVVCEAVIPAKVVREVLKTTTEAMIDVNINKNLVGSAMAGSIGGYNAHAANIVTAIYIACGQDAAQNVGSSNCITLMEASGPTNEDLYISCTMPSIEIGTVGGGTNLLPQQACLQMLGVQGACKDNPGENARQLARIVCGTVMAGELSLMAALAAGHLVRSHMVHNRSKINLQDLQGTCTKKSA
T1 sequence (G3H338 whole entry): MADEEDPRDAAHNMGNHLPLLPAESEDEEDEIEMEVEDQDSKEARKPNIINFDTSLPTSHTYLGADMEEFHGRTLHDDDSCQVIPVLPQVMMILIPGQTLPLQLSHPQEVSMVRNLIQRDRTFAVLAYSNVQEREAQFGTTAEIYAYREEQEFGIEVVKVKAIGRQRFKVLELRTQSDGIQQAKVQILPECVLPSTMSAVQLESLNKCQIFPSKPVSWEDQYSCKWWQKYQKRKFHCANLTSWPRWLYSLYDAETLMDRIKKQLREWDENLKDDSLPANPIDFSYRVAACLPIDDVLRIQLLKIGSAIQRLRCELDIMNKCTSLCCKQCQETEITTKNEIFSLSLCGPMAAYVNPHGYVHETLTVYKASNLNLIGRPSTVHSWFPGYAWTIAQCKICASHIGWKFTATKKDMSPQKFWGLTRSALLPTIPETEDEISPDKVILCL
Summary of the method: (§1)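 SRD15 cells treated with compound at varying concentrations for 16 h, final DMSO ≤0.1%; RIPA lysates (Lowry protein) immunoblotted for HMGCR, densitometry normalized to actin, DMSO set to 1; DC50 = concentration giving 50% loss versus DMSO, fitted to dose-response curve, mean of 3 independent experiments.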

[2] = target: T2, Sterol regulatory element-binding protein 2 (Mus musculus) (UniProt Q3U1N2); test: Activation of SREBP2 pathway in mouse primary hepatocytes assessed as increase in HMGCR mRNA expression at 0.01 to 1 uM afer 16 hrs by quantitative real-time PCR analysis; assay type: cell-based
T2 sequence (whole entry): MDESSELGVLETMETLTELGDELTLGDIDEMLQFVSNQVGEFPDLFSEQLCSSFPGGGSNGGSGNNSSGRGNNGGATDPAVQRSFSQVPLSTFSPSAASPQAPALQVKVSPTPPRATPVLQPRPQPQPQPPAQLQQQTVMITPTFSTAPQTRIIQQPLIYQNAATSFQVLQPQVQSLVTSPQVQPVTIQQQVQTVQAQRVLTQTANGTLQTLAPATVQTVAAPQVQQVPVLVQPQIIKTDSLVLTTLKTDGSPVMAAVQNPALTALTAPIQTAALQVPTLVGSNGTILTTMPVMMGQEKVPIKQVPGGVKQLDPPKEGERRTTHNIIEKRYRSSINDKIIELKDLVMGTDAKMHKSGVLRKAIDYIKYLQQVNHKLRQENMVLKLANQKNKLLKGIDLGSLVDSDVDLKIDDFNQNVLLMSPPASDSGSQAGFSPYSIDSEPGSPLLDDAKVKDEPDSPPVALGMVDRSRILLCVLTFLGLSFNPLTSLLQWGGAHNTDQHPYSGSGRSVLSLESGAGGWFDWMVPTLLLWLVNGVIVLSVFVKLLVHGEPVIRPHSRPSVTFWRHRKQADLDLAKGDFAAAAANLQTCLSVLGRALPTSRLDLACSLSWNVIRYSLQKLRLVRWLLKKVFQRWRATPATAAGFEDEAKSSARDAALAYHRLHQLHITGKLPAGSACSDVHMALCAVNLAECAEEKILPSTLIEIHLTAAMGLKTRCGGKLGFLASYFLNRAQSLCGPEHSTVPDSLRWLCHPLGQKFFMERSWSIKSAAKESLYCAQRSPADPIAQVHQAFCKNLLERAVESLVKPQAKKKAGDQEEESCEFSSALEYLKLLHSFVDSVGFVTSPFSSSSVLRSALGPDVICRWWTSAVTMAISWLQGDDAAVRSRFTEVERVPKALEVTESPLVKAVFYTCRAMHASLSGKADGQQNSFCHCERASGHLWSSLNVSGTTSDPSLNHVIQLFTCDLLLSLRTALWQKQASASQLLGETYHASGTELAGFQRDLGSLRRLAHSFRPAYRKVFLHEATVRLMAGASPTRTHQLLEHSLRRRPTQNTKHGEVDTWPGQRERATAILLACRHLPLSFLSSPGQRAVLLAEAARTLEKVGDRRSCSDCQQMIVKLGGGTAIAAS

[3] = target: T2, Sterol regulatory element-binding protein 2 (Mus musculus); test: Activation of SREBP2 pathway in mouse primary hepatocytes assessed as increase in LDLR mRNA expression at 0.01 to 1 uM afer 16 hrs by quantitative real-time PCR analysis; assay type: cell-based
[4] = target: T3, Protein cereblon/3-hydroxy-3-methylglutaryl-coenzyme A reductase (Cricetulus griseus) (UniProt P00347+G3H338); test: Protac activity at CRBN/HMGCR in Insig-1/Insig-2 deficient Chinese hamster SRD15 cells assessed as induction of HMGCR degradation at 0.01 to 1 uM after 16 hrs by immunoblotting analysis; summary of the method: as §1
[5] = target: T3, Protein cereblon/3-hydroxy-3-methylglutaryl-coenzyme A reductase (Cricetulus griseus); test: Protac activity at CRBN/HMGCR in Insig-1/Insig-2 deficient Chinese hamster SRD15 cells assessed as induction of HMGCR degradation at 3 uM after 16 hrs by immunoblotting analysis; summary of the method: as §1
Huh-7 = test: Inhibition of cholesterol biosynthesis in human HuH7 cells preincubated for 14 hrs and followed by addition of 14C-acetate and measured after 2 hrs by TL method; assay type: functional, cell-based
Summary of the method: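 Sterol-depleted Huh7 cells (Medium B plus 5% lipoprotein-deficient serum) treated at varying concentrations for 14 h, pulse-labelled with ¹⁴C-acetate 1 μCi/μL for 2 h, washed, lysed in 0.1 M NaOH; lipids separated by TLC, ¹⁴C-cholesterol read by phosphorimager, DMSO set to 1.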

[6] = target: T4, Thioredoxin domain-containing protein 11 (Homo sapiens) (UniProt Q6PKC3); test: Activation of TXNDC11 (unknown origin)
T4 sequence (whole entry): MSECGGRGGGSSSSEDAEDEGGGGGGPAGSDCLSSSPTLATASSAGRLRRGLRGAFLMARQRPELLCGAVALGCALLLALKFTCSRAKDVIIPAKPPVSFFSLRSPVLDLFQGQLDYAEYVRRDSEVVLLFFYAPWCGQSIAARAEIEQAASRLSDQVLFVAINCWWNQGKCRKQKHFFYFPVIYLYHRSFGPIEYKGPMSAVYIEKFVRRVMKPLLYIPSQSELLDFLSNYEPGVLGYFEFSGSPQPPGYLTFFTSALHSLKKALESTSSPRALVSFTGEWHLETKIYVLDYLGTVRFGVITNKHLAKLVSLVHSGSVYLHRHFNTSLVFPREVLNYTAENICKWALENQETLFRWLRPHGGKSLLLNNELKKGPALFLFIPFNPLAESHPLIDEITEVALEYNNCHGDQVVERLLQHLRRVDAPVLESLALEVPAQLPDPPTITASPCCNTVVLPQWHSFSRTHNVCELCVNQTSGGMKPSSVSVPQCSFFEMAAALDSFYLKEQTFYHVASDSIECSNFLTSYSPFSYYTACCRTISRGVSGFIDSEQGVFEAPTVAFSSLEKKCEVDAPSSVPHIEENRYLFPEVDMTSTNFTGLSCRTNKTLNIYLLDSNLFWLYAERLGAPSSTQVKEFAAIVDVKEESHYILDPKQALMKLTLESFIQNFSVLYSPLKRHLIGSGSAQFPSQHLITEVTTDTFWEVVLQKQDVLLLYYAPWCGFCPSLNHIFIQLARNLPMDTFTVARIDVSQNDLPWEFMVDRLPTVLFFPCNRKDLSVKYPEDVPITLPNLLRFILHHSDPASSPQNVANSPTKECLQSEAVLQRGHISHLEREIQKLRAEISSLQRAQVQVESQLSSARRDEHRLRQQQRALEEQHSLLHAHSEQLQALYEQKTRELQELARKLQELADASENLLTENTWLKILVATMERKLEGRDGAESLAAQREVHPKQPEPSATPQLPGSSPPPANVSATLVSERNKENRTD

| DC50 [1] | Activity [2] | Activity [3] | Activity [4] | Structure (SMILES) | other results |
| --- | --- | --- | --- | --- | --- |
| 400 nM | Active | Active | – | CC(C)c1c(C(=O)Nc2ccccc2)c(-c2cccc(OCCCc3cn(CCCCCCNc4cccc5c4C(=O)N(C4CCC(=O)NC4=O)C5=O)nn3)c2)c(-c2ccc(F)cc2)n1CC[C@@H](O)C[C@@H](O)CC(=O)O (stereo partly specified) | – |
| 200 nM | Active | Active | – | CC(C)c1c(C(=O)Nc2ccccc2)c(-c2cccc(OCCCc3cn(CCCCCCCNc4cccc5c4C(=O)N(C4CCC(=O)NC4=O)C5=O)nn3)c2)c(-c2ccc(F)cc2)n1CC[C@@H](O)C[C@@H](O)CC(=O)O (stereo partly specified) | – |
| 400 nM | Active | Active | – | CC(C)c1c(C(=O)Nc2ccccc2)c(-c2cccc(OCCCCCc3cn(CCCCCCCNc4cccc5c4C(=O)N(C4CCC(=O)NC4=O)C5=O)nn3)c2)c(-c2ccc(F)cc2)n1CC[C@@H](O)C[C@@H](O)CC(=O)O (stereo partly specified) | – |
| 300 nM | Active | Active | – | CC(C)c1c(C(=O)Nc2ccccc2)c(-c2cccc(OCCCCc3cn(CCCCCCCNc4cccc5c4C(=O)N(C4CCC(=O)NC4=O)C5=O)nn3)c2)c(-c2ccc(F)cc2)n1CC[C@@H](O)C[C@@H](O)CC(=O)O (stereo partly specified) | – |

Further lines, the compound ahead of its results:

| Structure (SMILES) | DC50 [1] | Activity [2] | Activity [3] | Activity [4] | other results |
| --- | --- | --- | --- | --- | --- |
| C#CCCCOc1cccc(-c2c(C(=O)Nc3ccccc3)c(C(C)C)n(CC[C@@H](O)C[C@@H](O)CC(=O)O)c2-c2ccc(F)cc2)c1 | – | – | – | inactive | – |
| CC(C)c1c(C(=O)Nc2ccccc2)c(-c2cccc(OCCCc3cn(CCOCCOCCOCCOCCNc4ccc5c(c4)C(=O)N(C4CCC(=O)NC4=O)C5=O)nn3)c2)c(-c2ccc(F)cc2)n1CC[C@@H](O)C[C@@H](O)CC(=O)O (stereo partly specified) | 300 nM | – | – | – | Activity [5]: inactive |
| C#CCOc1cccc(-c2c(C(=O)Nc3ccccc3)c(C(C)C)n(CC[C@@H](O)C[C@@H](O)CC(=O)O)c2-c2ccc(F)cc2)c1 | – | – | – | inactive | – |
| C#CCCCCCOc1cccc(-c2c(C(=O)Nc3ccccc3)c(C(C)C)n(CC[C@@H](O)C[C@@H](O)CC(=O)O)c2-c2ccc(F)cc2)c1 | – | – | – | inactive | – |
| C#CCCCCOc1cccc(-c2c(C(=O)Nc3ccccc3)c(C(C)C)n(CC[C@@H](O)C[C@@H](O)CC(=O)O)c2-c2ccc(F)cc2)c1 | – | – | – | inactive | – |
| CC(C)c1c(C(=O)Nc2ccccc2)c(-c2ccccc2)c(-c2ccc(F)cc2)n1CC[C@@H](O)C[C@@H](O)CC(=O)O | – | – | – | – | inhibition (Huh-7): Active; fold change (FC) [6]: 108 |
| CC(C)c1c(C(=O)Nc2ccccc2)c(-c2cccc(OCCCCCCc3cn(CCCCCCCNc4cccc5c4C(=O)N(C4CCC(=O)NC4=O)C5=O)nn3)c2)c(-c2ccc(F)cc2)n1CC[C@@H](O)C[C@@H](O)CC(=O)O (stereo partly specified) | 300 nM | – | – | – | – |
